≈ marks a conversion by molar mass, not a printed value.
Columns and labels:
[1] = tested on: Mycobacterium tuberculosis; assay: Antimycobacterial activity against Mycobacterium tuberculosis H37Rv ATCC 27294 assessed as inhibition of bacterial growth incubated for 28 days; type: functional; details: H37Rv ATCC 27294, 672 h
Outline: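 Agar dilution in Middlebrook 7H11 with OADC, two-fold dilutions at final 50 to 0.78 μg mL–1. Inoculum from fresh 7H11 slants, adjusted to 1 mg mL–1 wet weight in 0.05% Tween 80 saline, diluted 10–2 to about 10^7 cfu mL–1; 5 μL spotted per tube. Incubated at 37 °C. MIC = lowest concentration giving complete growth inhibition, read at 28 days, in triplicate.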

[2] = Lipophilicity, log P of the compound; type: physicochemical; details: octanol/water
Outline: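 Value is a calculated log P (clog P), computed rather than measured experimentally.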

[3] = Cytotoxicity in HEK cells assessed as inhibition of cell growth at 50 ug/ml incubated for 72 hrs by MTT assay; type: cell-based; details: human, read-out: GI
Outline: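 HEK cells were exposed to compound at 50 μg mL–1 for 72 h. Viability was taken from cellular conversion of MTT to formazan, using a non-radioactive cell proliferation kit.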

Bacillus subtilis = assay: Antibacterial activity against Bacillus subtilis MTCC 121 by agar dilution method; type: functional
Outline: (§1)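 Minimum inhibitory concentration measured by agar dilution against three Gram-positive and three Gram-negative MTCC strains; read out as MIC.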

Klebsiella aerogenes = assay: Antibacterial activity against Enterobacter aerogenes MTCC 111 by agar dilution method; type: functional; outline: as §1
Aspergillus niger = assay: Antifungal activity against Aspergillus niger MTCC 282; type: functional
Outline: (§2)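 Antifungal read-out was MIC in μg mL–1, with fluconazole as the reference drug.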

Bacillus cereus = assay: Antibacterial activity against Bacillus cereus MTCC 430 by agar dilution method; type: functional; outline: as §1
Candida albicans = assay: Antifungal activity against Candida albicans MTCC 9062; type: functional; outline: as §2
Escherichia coli = assay: Antibacterial activity against Escherichia coli MTCC 1652 by agar dilution method; type: functional; outline: as §1
Staphylococcus aureus = assay: Antibacterial activity against Staphylococcus aureus MTCC 96 by agar dilution method; type: functional; outline: as §1
Pseudomonas aeruginosa = assay: Antibacterial activity against Pseudomonas aeruginosa MTCC 741 by agar dilution method; type: functional; outline: as §1

Row | Structure (SMILES) | MIC [1] | logP [2] | inhibition at 72 h, 50 ug/ml [3] | MIC (Bacillus subtilis) | MIC (Klebsiella aerogenes) | MIC (Aspergillus niger) | MIC (Bacillus cereus) | MIC (Candida albicans) | MIC (Escherichia coli) | MIC (Staphylococcus aureus) | MIC (Pseudomonas aeruginosa)
1 | O=Cc1cn(-c2ccccc2)nn1 | 25 µg/mL (≈ 144 µM) |  |  |  |  |  |  |  |  |  | 
2 | O=Cc1cn(-c2ccc(Cl)cc2)nn1 | 6.25 µg/mL (≈ 30.1 µM) |  |  |  |  |  |  |  |  |  | 
3 | O=Cc1cn(-c2ccccc2Cl)nn1 | 25 µg/mL (≈ 120 µM) |  |  |  |  |  |  |  |  |  | 
4 | O=Cc1cn(-c2ccc([N+](=O)[O-])cc2)nn1 | > 25 µg/mL |  |  |  |  |  |  |  |  |  | 
5 | COc1ccc(-n2cc(C=O)nn2)cc1 | 12.5 µg/mL (≈ 61.5 µM) |  |  |  |  |  |  |  |  |  | 
6 | COc1ccccc1-n1cc(C=O)nn1 | > 25 µg/mL |  |  |  |  |  |  |  |  |  | 
7 | COc1ccc(-n2cc(C3C4=C(CCCC4=O)Oc4ccc5ccccc5c43)nn2)cc1 (configuration not stated) | 6.25 µg/mL (≈ 14.8 µM) | 3.73 | 22.2% | 12.5 µg/mL (≈ 29.5 µM) | 6.25 µg/mL (≈ 14.8 µM) | 3.12 µg/mL (≈ 7.37 µM) | 3.12 µg/mL (≈ 7.37 µM) | 3.12 µg/mL (≈ 7.37 µM) | 3.12 µg/mL (≈ 7.37 µM) | 3.12 µg/mL (≈ 7.37 µM) | 6.25 µg/mL (≈ 14.8 µM)
8 | O=C1CCCC2=C1C(c1cn(-c3ccc([N+](=O)[O-])cc3)nn1)c1c(ccc3ccccc13)O2 (configuration not stated) | > 25 µg/mL |  |  | > 100 µg/mL | > 100 µg/mL | > 100 µg/mL | > 100 µg/mL | > 100 µg/mL | 50 µg/mL (≈ 114 µM) | > 100 µg/mL | 50 µg/mL (≈ 114 µM)
9 | O=C1CCCC2=C1C(c1cn(-c3ccccc3)nn1)c1c(ccc3ccccc13)O2 (configuration not stated) | 12.5 µg/mL (≈ 31.8 µM) | 3.85 |  | 3.12 µg/mL (≈ 7.93 µM) | 3.12 µg/mL (≈ 7.93 µM) | 3.12 µg/mL (≈ 7.93 µM) | 3.12 µg/mL (≈ 7.93 µM) | 3.12 µg/mL (≈ 7.93 µM) | 3.12 µg/mL (≈ 7.93 µM) | 3.12 µg/mL (≈ 7.93 µM) | 3.12 µg/mL (≈ 7.93 µM)
10 | CC1(C)CC(=O)C2=C(C1)Oc1ccc3ccccc3c1C2c1cn(-c2ccc(Cl)cc2)nn1 (configuration not stated) | 3.12 µg/mL (≈ 6.85 µM) | 5.21 | 18.1% | 12.5 µg/mL (≈ 27.4 µM) | 12.5 µg/mL (≈ 27.4 µM) | 12.5 µg/mL (≈ 27.4 µM) | 12.5 µg/mL (≈ 27.4 µM) | 12.5 µg/mL (≈ 27.4 µM) | 12.5 µg/mL (≈ 27.4 µM) | 12.5 µg/mL (≈ 27.4 µM) | 12.5 µg/mL (≈ 27.4 µM)
11 | CC1(C)CC(=O)C2=C(C1)Oc1ccc3ccccc3c1C2c1cn(-c2ccc([N+](=O)[O-])cc2)nn1 (configuration not stated) | > 25 µg/mL |  |  | 6.25 µg/mL (≈ 13.4 µM) | 3.12 µg/mL (≈ 6.69 µM) | 6.25 µg/mL (≈ 13.4 µM) | 6.25 µg/mL (≈ 13.4 µM) | 3.12 µg/mL (≈ 6.69 µM) | 3.12 µg/mL (≈ 6.69 µM) | 12.5 µg/mL (≈ 26.8 µM) | 12.5 µg/mL (≈ 26.8 µM)
12 | O=Cc1cn(-c2ccc(O)cc2)nn1 | > 25 µg/mL |  |  |  |  |  |  |  |  |  | 
13 | CC1(C)CC(=O)C2=C(C1)Oc1ccc3ccccc3c1C2c1cn(-c2ccccc2)nn1 (configuration not stated) | 12.5 µg/mL (≈ 29.7 µM) | 4.65 |  | 25 µg/mL (≈ 59.3 µM) | 6.25 µg/mL (≈ 14.8 µM) | 6.25 µg/mL (≈ 14.8 µM) | 12.5 µg/mL (≈ 29.7 µM) | 25 µg/mL (≈ 59.3 µM) | 12.5 µg/mL (≈ 29.7 µM) | 6.25 µg/mL (≈ 14.8 µM) | 25 µg/mL (≈ 59.3 µM)
14 | COc1ccccc1-n1cc(C2C3=C(CCCC3=O)Oc3ccc4ccccc4c32)nn1 (configuration not stated) | 25 µg/mL (≈ 59 µM) | 3.73 |  | 12.5 µg/mL (≈ 29.5 µM) | 6.25 µg/mL (≈ 14.8 µM) | 12.5 µg/mL (≈ 29.5 µM) | 25 µg/mL (≈ 59 µM) | 6.25 µg/mL (≈ 14.8 µM) | 12.5 µg/mL (≈ 29.5 µM) | 6.25 µg/mL (≈ 14.8 µM) | 6.25 µg/mL (≈ 14.8 µM)
15 | CC1(C)CC(=O)C2=C(C1)Oc1ccc3ccccc3c1C2c1cn(-c2ccc(O)cc2)nn1 (configuration not stated) | > 25 µg/mL | 4.26 |  | 6.25 µg/mL (≈ 14.3 µM) | 6.25 µg/mL (≈ 14.3 µM) | 12.5 µg/mL (≈ 28.6 µM) | 12.5 µg/mL (≈ 28.6 µM) | 3.12 µg/mL (≈ 7.13 µM) | 3.12 µg/mL (≈ 7.13 µM) | 6.25 µg/mL (≈ 14.3 µM) | 6.25 µg/mL (≈ 14.3 µM)
16 | O=C1CCCC2=C1C(c1cn(-c3cccc(C(F)(F)F)c3)nn1)c1c(ccc3ccccc13)O2 (configuration not stated) | > 25 µg/mL | 4.77 |  | 12.5 µg/mL (≈ 27.1 µM) | 12.5 µg/mL (≈ 27.1 µM) | 50 µg/mL (≈ 108 µM) | 25 µg/mL (≈ 54.2 µM) | 50 µg/mL (≈ 108 µM) | 12.5 µg/mL (≈ 27.1 µM) | 6.25 µg/mL (≈ 13.5 µM) | 6.5 µg/mL (≈ 14.1 µM)
17 | O=C1CCCC2=C1C(c1cn(-c3ccccc3Cl)nn1)c1c(ccc3ccccc13)O2 (configuration not stated) | 25 µg/mL (≈ 58.4 µM) | 4.41 |  | > 100 µg/mL | 50 µg/mL (≈ 117 µM) | 12.5 µg/mL (≈ 29.2 µM) | > 100 µg/mL | > 100 µg/mL | 12.5 µg/mL (≈ 29.2 µM) | > 100 µg/mL | 50 µg/mL (≈ 117 µM)
18 | O=C1CCCC2=C1C(c1cn(-c3ccc(O)cc3)nn1)c1c(ccc3ccccc13)O2 (configuration not stated) | > 25 µg/mL | 3.46 |  | > 100 µg/mL | > 100 µg/mL | > 100 µg/mL | > 100 µg/mL | > 100 µg/mL | > 100 µg/mL | > 100 µg/mL | > 100 µg/mL
19 | COc1ccccc1-n1cc(C2C3=C(CC(C)(C)CC3=O)Oc3ccc4ccccc4c32)nn1 (configuration not stated) | 12.5 µg/mL (≈ 27.7 µM) | 4.53 |  | > 100 µg/mL | > 100 µg/mL | > 100 µg/mL | 50 µg/mL (≈ 111 µM) | 25 µg/mL (≈ 55.4 µM) | 25 µg/mL (≈ 55.4 µM) | > 100 µg/mL | > 100 µg/mL
20 | O=Cc1cn(-c2cccc(C(F)(F)F)c2)nn1 | > 25 µg/mL |  |  |  |  |  |  |  |  |  | 
21 | CC1(C)CC(=O)C2=C(C1)Oc1ccc3ccccc3c1C2c1cn(-c2ccccc2Cl)nn1 (configuration not stated) | 25 µg/mL (≈ 54.8 µM) | 5.21 |  | 6.25 µg/mL (≈ 13.7 µM) | 12.5 µg/mL (≈ 27.4 µM) | 3.12 µg/mL (≈ 6.84 µM) | 3.12 µg/mL (≈ 6.84 µM) | 3.12 µg/mL (≈ 6.84 µM) | 3.12 µg/mL (≈ 6.84 µM) | 3.12 µg/mL (≈ 6.84 µM) | 6.25 µg/mL (≈ 13.7 µM)
22 | CC1(C)CC(=O)C2=C(C1)Oc1ccc3ccccc3c1C2c1cn(-c2cccc(C(F)(F)F)c2)nn1 (configuration not stated) | > 25 µg/mL | 5.57 |  | 50 µg/mL (≈ 102 µM) | 25 µg/mL (≈ 51.1 µM) | 12.5 µg/mL (≈ 25.5 µM) | 12.5 µg/mL (≈ 25.5 µM) | 100 µg/mL (≈ 204 µM) | 100 µg/mL (≈ 204 µM) | 25 µg/mL (≈ 51.1 µM) | 25 µg/mL (≈ 51.1 µM)
23 | O=C1CCCC2=C1C(c1cn(-c3ccc(Cl)cc3)nn1)c1c(ccc3ccccc13)O2 (configuration not stated) | 3.12 µg/mL (≈ 7.3 µM) | 4.41 | 18.1% | 50 µg/mL (≈ 117 µM) | 12.5 µg/mL (≈ 29.2 µM) | > 100 µg/mL | 12.5 µg/mL (≈ 29.2 µM) | > 100 µg/mL | 12.5 µg/mL (≈ 29.2 µM) | 12.5 µg/mL (≈ 29.2 µM) | 25 µg/mL (≈ 58.4 µM)
24 | COc1ccc(-n2cc(C3C4=C(CC(C)(C)CC4=O)Oc4ccc5ccccc5c43)nn2)cc1 (configuration not stated) | 6.25 µg/mL (≈ 13.8 µM) | 4.53 | 21.2% | 6.25 µg/mL (≈ 13.8 µM) | 6.25 µg/mL (≈ 13.8 µM) | 3.12 µg/mL (≈ 6.91 µM) | 3.12 µg/mL (≈ 6.91 µM) | 6.25 µg/mL (≈ 13.8 µM) | 12.5 µg/mL (≈ 27.7 µM) | 6.25 µg/mL (≈ 13.8 µM) | 6.25 µg/mL (≈ 13.8 µM)
25 | O=C(O)c1cn(C2CC2)c2cc(N3CCNCC3)c(F)cc2c1=O [CIPROFLOXACIN] |  |  |  | ≤ 6.25 µg/mL | ≤ 6.25 µg/mL |  | ≤ 6.25 µg/mL |  | ≤ 6.25 µg/mL | ≤ 6.25 µg/mL | ≤ 6.25 µg/mL
26 | CC[C@@H](CO)NCCN[C@@H](CC)CO [ETHAMBUTOL] | 7.64 µg/mL (≈ 37.4 µM) |  |  |  |  |  |  |  |  |  | 
27 | OC(Cn1cncn1)(Cn1cncn1)c1ccc(F)cc1F [FLUCONAZOLE] |  |  |  |  |  | ≤ 3.12 µg/mL |  | ≤ 3.12 µg/mL |  |  | 
28 | NNC(=O)c1ccncc1 [ISONIAZID] | 0.72 µg/mL (≈ 5.25 µM) |  |  |  |  |  |  |  |  |  | 
29 | NC(=O)c1cnccn1 [PYRAZINAMIDE] | 50.8 µg/mL (≈ 412 µM) |  |  |  |  |  |  |  |  |  | 
30 | CO[C@H]1/C=C/O[C@@]2(C)Oc3c(C)c(O)c4c(O)c(c(/C=N/N5CCN(C)CC5)c(O)c4c3C2=O)NC(=O)/C(C)=C\C=C\[C@H](C)[C@H](O)[C@@H](C)[C@@H](O)[C@@H](C)[C@H](OC(C)=O)[C@@H]1C [RIFAMPIN] | 0.24 µg/mL (≈ 0.292 µM) |  |  |  |  |  |  |  |  |  | 
